Data taken from paper PMC3556274 (Bioconjugate chemistry, 2012).
Non-standard residues stand in square brackets, D forms with d. Residues, ends and D or L forms follow the SMILES beside them. *: point of attachment. DTPA = O=C(O)CN(CCN(CC(=O)O)CC(=O)O)CCN(CC(=O)O)CC(=O)*; Orn = NCCC[C@H](N)C(=O)O; 2Furoyl = O=C(c1ccco1)*

Experiments:
PAR2 [1] = target: T1, PAR2 (Homo sapiens, UniProt P55085); type: binding; conditions: 16HBE14o- cells, against 300 nM 2-f-LIGRLO-dtpa
T1 sequence (P55085 26-397): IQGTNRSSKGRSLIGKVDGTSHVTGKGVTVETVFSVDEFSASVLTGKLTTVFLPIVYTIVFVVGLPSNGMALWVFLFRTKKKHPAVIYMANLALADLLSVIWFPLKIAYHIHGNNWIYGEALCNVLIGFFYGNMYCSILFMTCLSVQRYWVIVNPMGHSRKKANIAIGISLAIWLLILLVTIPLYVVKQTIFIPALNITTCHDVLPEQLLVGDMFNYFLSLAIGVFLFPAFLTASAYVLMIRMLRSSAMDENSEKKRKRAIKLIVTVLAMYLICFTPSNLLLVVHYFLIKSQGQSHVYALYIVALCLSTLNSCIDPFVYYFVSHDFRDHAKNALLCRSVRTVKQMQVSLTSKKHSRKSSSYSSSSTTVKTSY
Method in brief: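 Live 16HBE14o- cells grown to confluence (37°C, 5% CO2) on BSA/collagen I/fibronectin-coated 96-well plates. Cells were blocked 75 min in 2% BSA in HEPES-buffered HBSS pH 7.4, then given 45 min at 25°C with 300 nM Eu-DTPA-labelled PAR2 agonist plus competitor at 1 nM–600 µM. Three EDTA/Tween/BSA washes followed, then DELFIA enhancement for 40–45 min. Eu TRF read at ex 340/em 615 nm with 400 µs delay. Apparent IC50 from n ≥ 3 per concentration in ≥2 independent plates.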

PAR2 [2] = target: T1, PAR2; test: Ca2+ signaling by digital imaging microscopy in 16HBE14o- cells; type: cell-based; conditions: 5 µM
Method in brief: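 Human bronchial epithelial 16HBE14o- cells (high PAR2 expression) imaged by digital microscopy for [Ca2+]i changes in individual cells over a 3 min run after agonist addition. Concentration response 0.5–25 µM. Read-out: time course of [Ca2+]i rise and percentage of cells in the field responding within 3 min. Each concentration had 3–9 experiments.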

[3] = system: control vector-transfected (kNRK) rat kidney cells; test: Ca2+ signaling in control vector-transfected kNRK cells; type: cell-based
Method in brief: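 Kirsten virus-transformed normal rat kidney cells (low PAR2 expression) transfected with control vector were run alongside PAR2-transfected kNRK cells. [Ca2+]i was imaged by digital microscopy as for the bronchial epithelial cells, scoring the percentage of cells responding within the 3 min run. Comparison was to matched control, n ≥ 4.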

PAR2 [4] = target: T1, PAR2; test: MAPK signaling, immunoblot of pERK/tERK; type: cell-based; conditions: 16HBE14o- cells, 5 min exposure, concentration response 1-10 µM
Method in brief: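 16HBE14o- cells exposed 5 min to test compound at 1–10 µM. ERK1/2 phosphorylation measured by immunoblot as pERK relative to total ERK. Values were compared with matching HBSS control.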

PAR2 [5] = target: T1, PAR2; test: xCELLigence Real Time Cell Analyzer; type: cell-based; conditions: 16HBE14o- cells

| Compound | competition for PAR2 binding (in words) (PAR2 [1]) | time to initial increase in [Ca2+]i (PAR2 [2]) [s] | percentage of cells with Ca2+ signaling ([3]; 2.5 µM) | percentage of cells with Ca2+ signaling ([3]; 5 µM) | concentration inducing a significant increase in pERK/tERK compared with control (PAR2 [4]) [µM] | concentration of peak (maximum) pERK/tERK activation (PAR2 [4]) [µM] | concentration that stimulated a maximum Cell Index (PAR2 [5]; RTCA) [µM] | agonist properties in the RTCA physiological response assay (PAR2 [5]; acute (10 min) and long-term (4 h) time points) |
| --- | --- | --- | --- | --- | --- | --- | --- | --- |
| 3-indoleacetyl-LIGRL-NH2 [3-ia-LIGRL] | displayed limited binding |  |  |  |  |  |  |  |
| CC[C@H](C)[C@H](NC(=O)[C@H](CC(C)C)NC(=O)c1ccco1)C(=O)NCC(=O)N[C@@H](CCCNC(=N)N)C(=O)N[C@@H](CC(C)C)C(=O)N[C@@H](CCCNC(=O)CN(CCN(CCN(CC(=O)O)CC(=O)O)CC(=O)O)CC(=O)O)C(N)=O [2-f-LIGRLO-dtpa, 2-furoyl-LIGRLO-(diethylenetriaminepentaacetic acid)-NH2] (2Furoyl-LIGRL[Orn](DTPA)-NH2) |  | ≤ 30 | 0.42% ± 0.42 | 2.98% ± 0.09 | 2.5 | 10 | 2.5 | full agonist properties |
